Screens as filed in PubChem BioAssay.
The entries come from a sample that favours hits as a whole.
IDH1 mut inh: IDH1 R132H (human) inhibition; O75874; IDH1 R132H reductase, diaphorase/resazurin fluorescence, 60 min; inhibition, % at 10 µM; hit rate 0.18% among 70,000; in the data active = inhibition above about 34%; inconclusive = no clear call, values can overlap the other calls; inactive = below about 11%
Target sequence (O75874 whole entry R132H): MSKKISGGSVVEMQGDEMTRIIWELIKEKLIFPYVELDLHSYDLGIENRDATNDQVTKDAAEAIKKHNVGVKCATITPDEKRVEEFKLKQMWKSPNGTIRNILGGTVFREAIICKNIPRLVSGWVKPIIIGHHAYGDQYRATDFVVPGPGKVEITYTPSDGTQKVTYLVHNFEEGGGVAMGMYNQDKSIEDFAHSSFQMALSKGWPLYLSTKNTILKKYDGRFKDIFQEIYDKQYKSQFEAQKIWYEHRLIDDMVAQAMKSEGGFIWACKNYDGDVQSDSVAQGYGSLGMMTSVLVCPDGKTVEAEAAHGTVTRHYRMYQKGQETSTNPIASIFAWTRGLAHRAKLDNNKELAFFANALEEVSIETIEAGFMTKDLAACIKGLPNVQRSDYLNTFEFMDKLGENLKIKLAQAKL
KDM4C inh: blocks human GASC-1 (KDM4C) demethylase activity. Q9H3R0. GST-KDM4C 2-372, H3K9me3 peptide, LANCE TR-FRET. inhibition, % at 12.5 µM. hit rate 0.15% among 96,000;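 active = mean replicate inhibition above about 25%, with at least 55% of replicates also reaching it, limit read from the data, passing the limit was not always enough; inconclusive = only one of those two conditions met; inactive = neither condition met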
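System: N-terminal GST-fused human GASC-1 (KDM4C) fragment, residues 2-372; amount: enzyme final amount 10 nM; incubation: reaction 30 min RT, detection step 1 h RT; medium: HEPES buffer, pH 7.5, plus ascorbate; technique: LANCE TR-FRET, Eu antibody, ULight-streptavidin, EDTA, ex 340 nm, em 618/671 nm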
T cruzi growth-1: T. cruzi proliferation inhibition; T. cruzi beta-gal in NIH3T3, GalScreen luminescence, 90 h; inhibition, % at 8.34 µM; hit rate 5.9% among 77,000; AID 624255;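 active = mean inhibition above about 93%, with at least 55% of replicates each passing it, limit read from the data, passing the limit was not always enough; inconclusive = only one of those two conditions holds; inactive = neither condition holds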
T cruzi growth-2: Trypanosoma cruzi proliferation inhibition; inhibition, % at 8.35 µM; hit rate 72% among 5,600; T. cruzi beta-gal in NIH3T3, GalScreen luminescence, 90 h; shares compounds with T cruzi growth-1;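 active = mean replicate inhibition above about 95% and at least 55% of replicates individually reaching it, limit read from the data; inconclusive = only one of the two criteria is met; inactive = neither criterion is met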
T cruzi growth-3: blocks T. cruzi growth in NIH3T3 host cells | T. cruzi beta-gal in NIH3T3, GalScreen luminescence, 90 h | hit rate 21% among 5,600 | shares compounds with T cruzi growth-1 | inhibition, % at 2.09 µM;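 active = mean inhibition above about 95%, with at least 55% of replicates also reaching it, limit read from the data; inconclusive = meets just one of the two conditions; inactive = meets neither condition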
NIH3T3 tox: cytotoxicity in mouse NIH/3T3 fibroblasts. shares compounds with T cruzi growth-1. NIH/3T3 viability, CellTiter-Glo ATP luminescence, 90 h. hit rate 14% among 5,600. cytotoxicity (signal decrease), % at 8.35 µM;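 active = mean signal decrease across replicates above about 35% based on untreated-well scatter, with enough replicates individually passing, limit read from the data; inconclusive = no rule stated though some were filed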
NIH3T3 tox 2: cytotoxicity in mouse NIH/3T3 fibroblasts; shares compounds with T cruzi growth-1; NIH/3T3 viability, CellTiter-Glo ATP luminescence, 90 h; inhibition, % at 24.9 µM; hit rate 56% among 5,600; AID 651744;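 active = mean loss of cell viability signal at or above a set limit, and enough replicates individually reaching it; inconclusive = meets only the mean limit or only the replicate share; inactive = meets neither condition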
Large screens that a line does not name were inactive (follow-up assays come after a bar, where shown).

COc1ccc(-c2ccc([C@@H]3[C@H]4CN(C(=O)c5ccc6c(c5)OCO6)CCCCN4[C@H]3CO)cc2)cc1	T cruzi growth-1 112.4 (no result: IDH1 mut inh) | T cruzi growth-2 100.7 | T cruzi growth-3 inactive | NIH3T3 tox inactive | NIH3T3 tox 2 104.5
O=C(C[C@@H]1C=C[C@@H](NC(=O)CN2CCOCC2)[C@@H](CO)O1)NCCc1ccncc1	none (no result: IDH1 mut inh, T cruzi growth-1)
C[C@@H]1CCCCO[C@H](CN(C)S(=O)(=O)c2ccc(Cl)cc2)[C@H](C)CN([C@H](C)CO)C(=O)c2cc(NC(=O)Cc3ccccc3)ccc2O1	T cruzi growth-1 117.0 | T cruzi growth-2 109.7 | T cruzi growth-3 105.2 | NIH3T3 tox inactive | NIH3T3 tox 2 inactive
C[C@@H]1CN([C@@H](C)CO)S(=O)(=O)c2ccc(C#Cc3ccccc3F)cc2O[C@H]1CN(C)C(=O)Cc1cccnc1	T cruzi growth-1 96 | T cruzi growth-2 104 | T cruzi growth-3 inactive | NIH3T3 tox inactive | NIH3T3 tox 2 73
C[C@H](CO)N1C[C@H](C)[C@@H](CN(C)C(=O)C2CCCCC2)Oc2ncc(C#Cc3cccc(F)c3)cc2C1=O	T cruzi growth-1 117.3 (no result: IDH1 mut inh) | T cruzi growth-2 103.9 | T cruzi growth-3 inactive | NIH3T3 tox inactive | NIH3T3 tox 2 76.9
C[C@@H]1CCCCO[C@H](CN(C)C(=O)Nc2ccc(C(F)(F)F)cc2)[C@H](C)CN([C@@H](C)CO)C(=O)c2cc(NS(=O)(=O)c3ccc(F)cc3)ccc2O1	none
C[C@H]1CCCCO[C@H](CN(C)S(=O)(=O)c2cccs2)[C@@H](C)CN([C@@H](C)CO)C(=O)c2cc(NS(=O)(=O)c3ccccc3)ccc2O1	T cruzi growth-1 105 (no result: IDH1 mut inh) | T cruzi growth-2 106 | T cruzi growth-3 inactive | NIH3T3 tox inactive | NIH3T3 tox 2 inactive
O=C(O)CCCCCC(=O)N/N=C/c1ccc(N(c2ccccc2)c2ccccc2)cc1	none (no result: KDM4C inh, T cruzi growth-1)
CC(C)C#Cc1ccc([C@H]2[C@H](CO)N3CCCCN(C(=O)c4ccc5c(c4)OCO5)C[C@@H]23)cc1	none (no result: IDH1 mut inh)
C[C@@H]1CN([C@H](C)CO)C(=O)c2cc(NC(=O)c3ccncc3)ccc2O[C@@H]1CN(C)Cc1ccc(C(=O)O)cc1	none
CCn1c(SCC(=O)Nc2ccc(Cl)cc2Cl)nnc1-c1ccccc1F	none (no result: KDM4C inh, T cruzi growth-1)
C[C@H]1CN([C@@H](C)CO)C(=O)c2cccc(NC(=O)Nc3cccc4ccccc34)c2O[C@H]1CN(C)C(=O)Nc1ccccc1	T cruzi growth-1 102.0 (no result: IDH1 mut inh) | T cruzi growth-2 inconclusive | T cruzi growth-3 inactive | NIH3T3 tox inactive | NIH3T3 tox 2 inactive
CCC(=O)N1CCN(c2ccc(Cl)cc2NC(=O)COc2cc(C)cc(C)c2)CC1	none (no result: KDM4C inh, T cruzi growth-1)
C[C@H](CO)N1C[C@H](C)[C@H](CN(C)C(=O)c2ccc3c(c2)OCO3)Oc2cc(-c3ccccc3)ccc2S1(=O)=O	none (no result: T cruzi growth-1)
COc1ccc(-c2ccc([C@@H]3[C@H](CO)N4CCCCN(C(=O)c5ccc6c(c5)OCO6)C[C@@H]34)cc2)cc1	T cruzi growth-1 108.3 (no result: IDH1 mut inh) | T cruzi growth-2 inconclusive | T cruzi growth-3 inactive | NIH3T3 tox inactive | NIH3T3 tox 2 104.2
CN1c2ccc(-c3ccc(F)cc3)cc2[C@@H]2[C@@H](CCN2C(=O)C2CCOCC2)[C@H]1CO	T cruzi growth-1 104.9 (no result: IDH1 mut inh) | T cruzi growth-2 104.7 | T cruzi growth-3 inactive | NIH3T3 tox inactive | NIH3T3 tox 2 inactive
O=C(O)C1CC=CCC1C(=O)Nc1ccc(S(=O)(=O)N2CCc3ccccc32)cc1 (centres undefined)	none (no result: KDM4C inh, T cruzi growth-1)
COc1ccc(NC(=O)Nc2ccc3c(c2)C(=O)N([C@@H](C)CO)C[C@@H](C)[C@@H](CN(C)Cc2ccc(-c4ccccc4)cc2)O3)cc1	T cruzi growth-1 99.7 | T cruzi growth-2 104.4 | T cruzi growth-3 107.9 | NIH3T3 tox 55.4 | NIH3T3 tox 2 83.7
Cn1cnc(S(=O)(=O)N2CCCCN3[C@H](CO)[C@H](c4ccc(-c5cccc(F)c5)cc4)[C@H]3C2)c1	none (no result: IDH1 mut inh)
c1ccc(-n2c(SCc3nc4ccccc4[nH]3)nnc2-c2cnccn2)cc1	none (no result: KDM4C inh, T cruzi growth-1)
C[C@H]1CN([C@@H](C)CO)S(=O)(=O)c2ccc(C#Cc3ccc(F)cc3)cc2O[C@H]1CN(C)S(=O)(=O)c1ccc(F)cc1	T cruzi growth-1 107.4 | T cruzi growth-2 105.2 | T cruzi growth-3 inconclusive | NIH3T3 tox inactive | NIH3T3 tox 2 inactive
